What was measured:
Hep 3B2 [1] = assay: Proliferative activity against human Hep3B cells assessed as cell viability at 0.1 uM after 4 days by cell counting method relative to control; type: functional; conditions: 96 h, read-out: Activity
How it was run: (§1)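 Hep3B kept in DMEM/10% FBS, 37°C, 5% CO2, then seeded at 1×10^5 cells/ml in medium containing compound (0.1–100 μM; DMSO-only control) in monolayer. Cells were checked daily by microscope for attachment and morphology, and counted after 4 days, in triplicate, in three independent experiments. Counts are given as % of the 0 μM group.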

Hep 3B2 [2] = assay: Cytotoxicity against human Hep3B cells assessed as effect on cell attachment at 0.1 to 100 uM measured every day during 4 days incubation period by microscopic method; type: cell-based; conditions: hep 3b2, 96 h; how it was run: as §1
Hep 3B2 [3] = assay: Proliferative activity against human Hep3B cells assessed as cell viability at 100 uM after 4 days by cell counting method relative to control; type: functional; conditions: 96 h, read-out: Activity; how it was run: as §1
NIH3T3 [4] = assay: Cytoprotective activity against GOX-induced oxidative stress in mouse NIH/3T3 cells assessed as cell survival at 10 uM treated for 5 hrs with 15 mU/ml GOX challenge by MTT assay (reference value: 42.71 +/- 2.10%); type: functional; conditions: NIH3T3, 5 h, read-out: Survival
NIH3T3 [5] = assay: Cytoprotective activity against GOX-induced cytotoxicity in mouse NIH/3T3 cells assessed as decrease in LDH release treated for 5 hrs with 15 mU/ml GOX challenge by spectrophotometric method; type: functional, cell-based
NIH3T3 [6] = assay: Cytoprotective activity against GOX-induced cytotoxicity in mouse NIH/3T3 cells assessed as LDH release at 10 uM treated for 5 hrs with 15 mU/ml GOX challenge by spectrophotometric method (reference value: 63.34 +/- 1.85%); type: functional
Hep 3B2 [7] = assay: Cytoprotective activity against GOX-induced cytotoxicity in human Hep3B cells assessed as decrease in LDH release treated for 5 hrs with 15 mU/ml GOX challenge by spectrophotometric method; type: functional, cell-based
Hep 3B2 [8] = assay: Proliferative activity against human Hep3B cells assessed as cell viability after 4 days by cell counting method; type: functional, cell-based; how it was run: as §1
Hep 3B2 [9] = assay: Cytoprotective activity against GOX-induced oxidative stress in human Hep3B cells assessed as cell survival at 10 uM treated for 5 hrs with 15 mU/ml GOX challenge by MTT assay (reference value: 41.51 +/- 1.39%); type: functional; conditions: read-out: Survival
NIH3T3 [10] = assay: Cytoprotective activity against GOX-induced cytotoxicity in mouse NIH/3T3 cells assessed as LDH release at 0.1 uM treated for 5 hrs with 15 mU/ml GOX challenge by spectrophotometric method (reference value: 63.34 +/- 1.85%); type: functional
NIH3T3 [11] = assay: Cytoprotective activity against GOX-induced oxidative stress in mouse NIH/3T3 cells assessed as cell survival at 0.1 uM treated for 5 hrs with 15 mU/ml GOX challenge by MTT assay (reference value: 42.71 +/- 2.10%); type: functional; conditions: NIH3T3, 5 h, read-out: Survival
NIH3T3 [12] = assay: Cytoprotective activity against GOX-induced cytotoxicity in mouse NIH/3T3 cells assessed as LDH release at 100 uM treated for 5 hrs with 15 mU/ml GOX challenge by spectrophotometric method (reference value: 63.34 +/- 1.85%); type: functional
Hep 3B2 [13] = assay: Cytotoxicity against human Hep3B cells assessed as effect on cell morphology at 0.1 to 100 uM measured every day during 4 days incubation period by microscopic method; type: cell-based; conditions: hep 3b2, 96 h; how it was run: as §1
Hep 3B2 [14] = assay: Cytoprotective activity against GOX-induced cytotoxicity in human Hep3B cells assessed as LDH release at 100 uM treated for 5 hrs with 15 mU/ml GOX challenge by spectrophotometric method (reference value: 60.94 +/- 1.18%); type: functional
Hep 3B2 [15] = assay: Cytoprotective activity against GOX-induced oxidative stress in human Hep3B cells assessed as increase in cell survival treated for 5 hrs with 15 mU/ml GOX challenge by MTT assay; type: functional, cell-based
How it was run: (§2)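 Cells plated at 7×10^4 per well; next day exposed for 5 h to compound (0.1–100 μM) with 15 mU/ml glucose oxidase in growth medium. Viability expressed relative to GOX-free cells; α-tocopherol positive control.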

NIH3T3 [16] = assay: Cytoprotective activity against GOX-induced oxidative stress in mouse NIH/3T3 cells assessed as increase in cell survival treated for 5 hrs with 15 mU/ml GOX challenge by MTT assay; type: functional, cell-based; how it was run: as §2
Hep 3B2 [17] = assay: Cytoprotective activity against GOX-induced cytotoxicity in human Hep3B cells assessed as LDH release at 0.1 uM treated for 5 hrs with 15 mU/ml GOX challenge by spectrophotometric method (reference value: 60.94 +/- 1.18%); type: functional
NIH3T3 [18] = assay: Cytoprotective activity against GOX-induced cytotoxicity in mouse NIH/3T3 cells assessed as LDH release at 1 uM treated for 5 hrs with 15 mU/ml GOX challenge by spectrophotometric method (reference value: 63.34 +/- 1.85%); type: functional
Hep 3B2 [19] = assay: Cytoprotective activity against GOX-induced cytotoxicity in human Hep3B cells assessed as LDH release at 1 uM treated for 5 hrs with 15 mU/ml GOX challenge by spectrophotometric method (reference value: 60.94 +/- 1.18%); type: functional
Hep 3B2 [20] = assay: Cytoprotective activity against GOX-induced oxidative stress in human Hep3B cells assessed as cell survival at 1 uM treated for 5 hrs with 15 mU/ml GOX challenge by MTT assay (reference value: 41.51 +/- 1.39%); type: functional; conditions: read-out: Survival
Hep 3B2 [21] = assay: Cytoprotective activity against GOX-induced cytotoxicity in human Hep3B cells assessed as LDH release at 10 uM treated for 5 hrs with 15 mU/ml GOX challenge by spectrophotometric method (reference value: 60.94 +/- 1.18%); type: functional
Hep 3B2 [22] = assay: Cytoprotective activity against GOX-induced oxidative stress in human Hep3B cells assessed as cell survival at 100 uM treated for 5 hrs with 15 mU/ml GOX challenge by MTT assay (reference value: 41.51 +/- 1.39%); type: functional; conditions: read-out: Survival
NIH3T3 [23] = assay: Cytoprotective activity against GOX-induced oxidative stress in mouse NIH/3T3 cells assessed as cell survival at 100 uM treated for 5 hrs with 15 mU/ml GOX challenge by MTT assay (reference value: 42.71 +/- 2.10%); type: functional; conditions: NIH3T3, 5 h, read-out: Survival
NIH3T3 [24] = assay: Cytoprotective activity against GOX-induced oxidative stress in mouse NIH/3T3 cells assessed as cell survival at 1 uM treated for 5 hrs with 15 mU/ml GOX challenge by MTT assay (reference value: 42.71 +/- 2.10%); type: functional; conditions: NIH3T3, 5 h, read-out: Survival
Hep 3B2 [25] = assay: Proliferative activity against human Hep3B cells assessed as cell viability at 1 uM after 4 days by cell counting method relative to control; type: functional; conditions: 96 h, read-out: Activity; how it was run: as §1
Hep 3B2 [26] = assay: Cytoprotective activity against GOX-induced oxidative stress in human Hep3B cells assessed as cell survival at 0.1 uM treated for 5 hrs with 15 mU/ml GOX challenge by MTT assay (reference value: 41.51 +/- 1.39%); type: functional; conditions: read-out: Survival
Hep 3B2 [27] = assay: Proliferative activity against human Hep3B cells assessed as cell viability at 10 uM after 4 days by cell counting method relative to control; type: functional; conditions: 96 h, read-out: Activity; how it was run: as §1

Question: With `CO[C@H]1c2c(ccc3ccc(=O)oc23)O[C@@H]1C(C)(C)O` as the molecule, how does the viability at 0.1 µM (Hep 3B2 [1]) read?
Answer: Its viability at 0.1 µM is 106%.

Question: What about the Activity (Hep 3B2 [2]) of the same molecule?
Answer: The Activity was “Non-Toxic”.

Question: What about the viability at 100 µM (Hep 3B2 [3]) of the same molecule?
Answer: The viability at 100 µM was 163%.

Question: And the viability at 10 µM (NIH3T3 [4])?
Answer: The viability at 10 µM was 118%.

Question: And the Activity (NIH3T3 [5])?
Answer: The Activity was “Dose-dependent effect”.

Question: And the Activity (NIH3T3 [6])?
Answer: Its Activity is 4.2%.

Question: And the Activity (Hep 3B2 [7])?
Answer: Its Activity is “Dose-dependent effect”.

Question: And the Activity (Hep 3B2 [8])?
Answer: Its Activity is “Dose-dependent effect”.

Question: And the viability at 10 µM (Hep 3B2 [9])?
Answer: Its viability at 10 µM is 100%.

Question: What about the Activity (NIH3T3 [10]) of the same molecule?
Answer: Its Activity is 15.41%.

Question: And the viability at 0.1 µM (NIH3T3 [11])?
Answer: The viability at 0.1 µM was 69%.

Question: And the Activity (NIH3T3 [12])?
Answer: The Activity was 1.89%.

Question: What about the Activity (Hep 3B2 [13]) of the same molecule?
Answer: Its Activity is “Non-Toxic”.

Question: What about the Activity (Hep 3B2 [14]) of the same molecule?
Answer: The Activity was 2.59%.

Question: And the Activity (Hep 3B2 [15])?
Answer: The Activity was “Dose-dependent effect”.

Question: And the Activity (NIH3T3 [16])?
Answer: The Activity was “Dose-dependent effect”.

Question: And the Activity (Hep 3B2 [17])?
Answer: The Activity was 14.07%.

Question: What about the Activity (NIH3T3 [18]) of the same molecule?
Answer: The Activity was 6.59%.

Question: And the Activity (Hep 3B2 [19])?
Answer: Its Activity is 10.56%.

Question: What about the viability at 1 µM (Hep 3B2 [20]) of the same molecule?
Answer: Its viability at 1 µM is 87.1%.

Question: What about the Activity (Hep 3B2 [21]) of the same molecule?
Answer: The Activity was 5.66%.

Question: What about the viability at 100 µM (Hep 3B2 [22]) of the same molecule?
Answer: The viability at 100 µM was 112%.

Question: What about the viability at 100 µM (NIH3T3 [23]) of the same molecule?
Answer: Its viability at 100 µM is 129%.

Question: And the viability at 1 µM (NIH3T3 [24])?
Answer: Its viability at 1 µM is 93%.

Question: And the viability at 1 µM (Hep 3B2 [25])?
Answer: Its viability at 1 µM is 118%.

Question: And the viability at 0.1 µM (Hep 3B2 [26])?
Answer: The viability at 0.1 µM was 69.2%.

Question: What about the viability at 10 µM (Hep 3B2 [27]) of the same molecule?
Answer: Its viability at 10 µM is 147%.

Question: With `C/C=C(/C)C(=O)O[C@@H]1c2c(ccc3ccc(=O)oc23)OC(C)(C)[C@@H]1O[C@@H]1O[C@H](CO)[C@@H](O)[C@H](O)[C@H]1O` as the molecule, how does the viability at 0.1 µM (Hep 3B2 [1]) read?
Answer: Its viability at 0.1 µM is 101%.

Question: And the Activity (Hep 3B2 [2])?
Answer: Its Activity is “Non-Toxic”.

Question: And the viability at 100 µM (Hep 3B2 [3])?
Answer: The viability at 100 µM was 114%.

Question: What about the viability at 10 µM (NIH3T3 [4]) of the same molecule?
Answer: Its viability at 10 µM is 75.8%.

Question: And the Activity (NIH3T3 [5])?
Answer: The Activity was “Dose-dependent effect”.

Question: What about the Activity (NIH3T3 [6]) of the same molecule?
Answer: Its Activity is 9.25%.

Question: What about the Activity (Hep 3B2 [7]) of the same molecule?
Answer: The Activity was “Dose-dependent effect”.

Question: And the Activity (Hep 3B2 [8])?
Answer: Its Activity is “Dose-dependent effect”.

Question: What about the viability at 10 µM (Hep 3B2 [9]) of the same molecule?
Answer: The viability at 10 µM was 76.9%.

Question: And the Activity (NIH3T3 [10])?
Answer: The Activity was 29.9%.

Question: And the viability at 0.1 µM (NIH3T3 [11])?
Answer: The viability at 0.1 µM was 58.6%.

Question: And the Activity (NIH3T3 [12])?
Answer: Its Activity is 5.75%.

Question: And the Activity (Hep 3B2 [13])?
Answer: The Activity was “Non-Toxic”.

Question: What about the Activity (Hep 3B2 [14]) of the same molecule?
Answer: The Activity was 6.16%.

Question: And the Activity (Hep 3B2 [15])?
Answer: The Activity was “Dose-dependent effect”.

Question: What about the Activity (NIH3T3 [16]) of the same molecule?
Answer: Its Activity is “Dose-dependent effect”.

Question: What about the Activity (Hep 3B2 [17]) of the same molecule?
Answer: The Activity was 28.01%.

Question: And the Activity (NIH3T3 [18])?
Answer: Its Activity is 21.12%.

Question: What about the Activity (Hep 3B2 [19]) of the same molecule?
Answer: The Activity was 19.57%.

Question: What about the viability at 1 µM (Hep 3B2 [20]) of the same molecule?
Answer: The viability at 1 µM was 65.3%.

Question: What about the Activity (Hep 3B2 [21]) of the same molecule?
Answer: Its Activity is 10.28%.

Question: What about the viability at 100 µM (Hep 3B2 [22]) of the same molecule?
Answer: The viability at 100 µM was 91.2%.

Question: What about the viability at 100 µM (NIH3T3 [23]) of the same molecule?
Answer: The viability at 100 µM was 93.8%.

Question: What about the viability at 1 µM (NIH3T3 [24]) of the same molecule?
Answer: Its viability at 1 µM is 64.5%.

Question: And the viability at 1 µM (Hep 3B2 [25])?
Answer: The viability at 1 µM was 102%.

Question: And the viability at 0.1 µM (Hep 3B2 [26])?
Answer: Its viability at 0.1 µM is 59.2%.

Question: What about the viability at 10 µM (Hep 3B2 [27]) of the same molecule?
Answer: Its viability at 10 µM is 113%.

From ChEMBL document CHEMBL4020804, “Minor phenolics from Angelica keiskei and their proliferative effects on Hep3B cells” (Bioorg Med Chem Lett, 2017)
